Measured values as given in ChEMBL document CHEMBL4673184, “Synthesis and biological evaluation of S-lipidated lipopeptides of a connexin 43 channel inhibitory peptide” (RSC Med Chem, 2020).
Active and inactive are the calls of the source. The rule behind the calls is not given here. Where a SMILES comes first, the peptide text is derived from it. [ ]: non-standard residue; d: D form. The star is where a group is joined. Ethyl(2-stearoyloxy) = CCCCCCCCCCCCCCCCCC(=O)OCC*; Ethyl(2-palmitoyloxy) = CCCCCCCCCCCCCCCC(=O)OCC*; CH2CH2OBz(4-tBu) = CC(C)(C)c1ccc(C(=O)OCC*)cc1; Ethyl(2-decanoyloxy) = CCCCCCCCCC(=O)OCC*; Ethyl(2-butanoyloxy) = CCCC(=O)OCC*; Ethyl(2-OPiv) = CC(C)(C)C(=O)OCC*; Mpa = O=C(O)CCS

target: Gap junction alpha-1 protein (Homo sapiens) (UniProt P17302); assay: Inhibition of Cx43 in hypoxic-acidic ion-shifted ringers solution-induced human cerebral microvascular endothelial cell model of ischaemic injury assessed as ATP release at 10 uM measured after 2 hrs by luciferin-luciferase based luminescence assay relative to control; design: scale not given: the % may be the effect or the level left
Summary of the method: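 hCMVEC (passages 8-17) seeded at 2 x 10^6/well on collagen-I (1 µg/cm²) and grown 48 h to a confluent monolayer. Washed in NR, then exposed 2 h in HAIR (pH 6.6, N₂-bubbled, low Ca²⁺, K-gluconate/NMDG) containing peptide at 10 µM. Supernatant diluted 1:10 in firefly luciferase mix and read at 560 nm against an ATP standard (0-50 nM). Expressed as % of HAIR-only, mean of n=3.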

Sequence of Gap junction alpha-1 protein (Homo sapiens) (P17302 whole entry): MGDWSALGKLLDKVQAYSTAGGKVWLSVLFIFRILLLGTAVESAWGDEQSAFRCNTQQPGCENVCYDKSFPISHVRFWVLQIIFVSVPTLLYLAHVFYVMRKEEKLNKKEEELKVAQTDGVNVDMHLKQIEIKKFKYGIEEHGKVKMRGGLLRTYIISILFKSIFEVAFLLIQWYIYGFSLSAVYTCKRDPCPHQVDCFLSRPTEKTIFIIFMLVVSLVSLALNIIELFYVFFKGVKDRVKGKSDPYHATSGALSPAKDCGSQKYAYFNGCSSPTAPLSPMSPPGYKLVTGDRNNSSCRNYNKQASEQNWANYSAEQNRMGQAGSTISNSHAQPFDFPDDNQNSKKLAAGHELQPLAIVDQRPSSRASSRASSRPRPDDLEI

| SMILES | Activity |
| --- | --- |
| CCCCCCCCCCCCCCCC(=O)OCCSC[C@H](NC(=O)[C@H](CCCCN)NC(=O)[C@H](CCC(=O)O)NC(=O)[C@@H](NC(=O)[C@@H]1CCCN1C(=O)[C@H](CCCNC(=N)N)NC(=O)[C@H](CO)NC(=O)[C@H](CC(C)C)NC(=O)[C@H](Cc1ccccc1)NC(=O)[C@H](CS)NC(=O)[C@H](CC(=O)O)NC(=O)[C@@H](N)C(C)C)[C@@H](C)O)C(=O)O (H-VDCFLSRPTEKC(Ethyl(2-palmitoyloxy))-OH) | 131% |
| CCCC(=O)OCCSCCC(=O)N[C@H](C(=O)N[C@@H](CC(=O)O)C(=O)N[C@@H](CS)C(=O)N[C@@H](Cc1ccccc1)C(=O)N[C@@H](CC(C)C)C(=O)N[C@@H](CO)C(=O)N[C@@H](CCCNC(=N)N)C(=O)N1CCC[C@H]1C(=O)N[C@H](C(=O)N[C@@H](CCC(=O)O)C(=O)N[C@@H](CCCCN)C(=O)N[C@H](C(=O)O)[C@@H](C)O)[C@@H](C)O)C(C)C ([Mpa](Ethyl(2-butanoyloxy))VDCFLSRPTEKT-OH) | 28.8% |
| CCCC(=O)OCCSC[C@H](NC(=O)[C@H](CCCCN)NC(=O)[C@H](CCC(=O)O)NC(=O)[C@@H](NC(=O)[C@@H]1CCCN1C(=O)[C@H](CCCNC(=N)N)NC(=O)[C@H](CO)NC(=O)[C@H](CC(C)C)NC(=O)[C@H](Cc1ccccc1)NC(=O)[C@H](CS)NC(=O)[C@H](CC(=O)O)NC(=O)[C@@H](N)C(C)C)[C@@H](C)O)C(=O)O (H-VDCFLSRPTEKC(Ethyl(2-butanoyloxy))-OH) | inactive |
| CCCCCCCCCCCCCCCC(=O)OCCSC[C@H](NC(=O)[C@H](CS)NC(=O)[C@H](CC(=O)O)NC(=O)[C@@H](N)C(C)C)C(=O)N[C@@H](CC(C)C)C(=O)N[C@@H](CO)C(=O)N[C@@H](CCCNC(=N)N)C(=O)N1CCC[C@H]1C(=O)N[C@H](C(=O)N[C@@H](CCC(=O)O)C(=O)N[C@@H](CCCCN)C(=O)N[C@H](C(=O)O)[C@@H](C)O)[C@@H](C)O (H-VDCC(Ethyl(2-palmitoyloxy))LSRPTEKT-OH) | inactive |
| CCCCCCCCCCCCCCCC(=O)OCCSC[C@H](NC(=O)[C@H](CC(C)C)NC(=O)[C@H](Cc1ccccc1)NC(=O)[C@H](CS)NC(=O)[C@H](CC(=O)O)NC(=O)[C@@H](N)C(C)C)C(=O)N[C@@H](CCCNC(=N)N)C(=O)N1CCC[C@H]1C(=O)N[C@H](C(=O)N[C@@H](CCC(=O)O)C(=O)N[C@@H](CCCCN)C(=O)N[C@H](C(=O)O)[C@@H](C)O)[C@@H](C)O (H-VDCFLC(Ethyl(2-palmitoyloxy))RPTEKT-OH) | inactive |
| CC(C)C[C@H](NC(=O)[C@H](Cc1ccccc1)NC(=O)[C@H](CS)NC(=O)[C@H](CC(=O)O)NC(=O)[C@@H](N)CSCCOC(=O)C(C)(C)C)C(=O)N[C@@H](CO)C(=O)N[C@@H](CCCNC(=N)N)C(=O)N1CCC[C@H]1C(=O)N[C@H](C(=O)N[C@@H](CCC(=O)O)C(=O)N[C@@H](CCCCN)C(=O)N[C@H](C(=O)O)[C@@H](C)O)[C@@H](C)O (H-C(Ethyl(2-OPiv))DCFLSRPTEKT-OH) | inactive |
| CCCC(=O)OCCSC[C@H](NC(=O)[C@H](CC(C)C)NC(=O)[C@H](Cc1ccccc1)NC(=O)[C@H](CS)NC(=O)[C@H](CC(=O)O)NC(=O)[C@@H](N)C(C)C)C(=O)N[C@@H](CCCNC(=N)N)C(=O)N1CCC[C@H]1C(=O)N[C@H](C(=O)N[C@@H](CCC(=O)O)C(=O)N[C@@H](CCCCN)C(=O)N[C@H](C(=O)O)[C@@H](C)O)[C@@H](C)O (H-VDCFLC(Ethyl(2-butanoyloxy))RPTEKT-OH) | inactive |
| CC(C)C[C@H](NC(=O)[C@H](Cc1ccccc1)NC(=O)[C@H](CS)NC(=O)[C@H](CC(=O)O)NC(=O)[C@@H](N)C(C)C)C(=O)N[C@@H](CO)C(=O)N[C@@H](CCCNC(=N)N)C(=O)N1CCC[C@H]1C(=O)N[C@H](C(=O)N[C@@H](CCC(=O)O)C(=O)N[C@@H](CCCCN)C(=O)N[C@@H](CSCCOC(=O)c1ccc(C(C)(C)C)cc1)C(=O)O)[C@@H](C)O (H-VDCFLSRPTEKC(CH2CH2OBz(4-tBu))-OH) | inactive |
| CC1(C)[C@@H](OC(=O)CCC(=O)O)CC[C@]2(C)[C@H]3C(=O)C=C4[C@@H]5C[C@@](C)(C(=O)O)CC[C@]5(C)CC[C@@]4(C)[C@]3(C)CC[C@@H]12 | 23.3% |
| CCCCCCCCCCCCCCCCCC(=O)OCCSC[C@H](NC(=O)[C@@H]1CCCN1C(=O)[C@H](CCCNC(=N)N)NC(=O)[C@H](CO)NC(=O)[C@H](CC(C)C)NC(=O)[C@H](Cc1ccccc1)NC(=O)[C@H](CS)NC(=O)[C@H](CC(=O)O)NC(=O)[C@@H](N)C(C)C)C(=O)N[C@@H](CCC(=O)O)C(=O)N[C@@H](CCCCN)C(=O)N[C@H](C(=O)O)[C@@H](C)O (H-VDCFLSRPC(Ethyl(2-stearoyloxy))EKT-OH) | 102% |
| CC(C)C[C@H](NC(=O)[C@H](Cc1ccccc1)NC(=O)[C@H](CS)NC(=O)[C@H](CC(=O)O)NC(=O)[C@@H](N)C(C)C)C(=O)N[C@@H](CO)C(=O)N[C@@H](CCCNC(=N)N)C(=O)N1CCC[C@H]1C(=O)N[C@H](C(=O)N[C@@H](CCC(=O)O)C(=O)N[C@@H](CCCCN)C(=O)N[C@@H](CSCCOC(=O)C(C)(C)C)C(=O)O)[C@@H](C)O (H-VDCFLSRPTEKC(Ethyl(2-OPiv))-OH) | inactive |
| CCCCCCCCCCCCCCCCCC(=O)OCCSC[C@H](NC(=O)[C@H](CCCCN)NC(=O)[C@H](CCC(=O)O)NC(=O)[C@@H](NC(=O)[C@@H]1CCCN1C(=O)[C@H](CCCNC(=N)N)NC(=O)[C@H](CO)NC(=O)[C@H](CC(C)C)NC(=O)[C@H](Cc1ccccc1)NC(=O)[C@H](CS)NC(=O)[C@H](CC(=O)O)NC(=O)[C@@H](N)C(C)C)[C@@H](C)O)C(=O)O (H-VDCFLSRPTEKC(Ethyl(2-stearoyloxy))-OH) | 129% |
| CC(C)C[C@H](NC(=O)[C@H](Cc1ccccc1)NC(=O)[C@H](CS)NC(=O)[C@H](CC(=O)O)NC(=O)[C@@H](N)C(C)C)C(=O)N[C@@H](CO)C(=O)N[C@@H](CCCNC(=N)N)C(=O)N1CCC[C@H]1C(=O)N[C@H](C(=O)N[C@@H](CSCCOC(=O)C(C)(C)C)C(=O)N[C@@H](CCCCN)C(=O)N[C@H](C(=O)O)[C@@H](C)O)[C@@H](C)O (H-VDCFLSRPTC(Ethyl(2-OPiv))KT-OH) | inactive |
| CC(C)C[C@H](NC(=O)[C@H](Cc1ccccc1)NC(=O)[C@H](CS)NC(=O)[C@H](CC(=O)O)NC(=O)[C@@H](N)C(C)C)C(=O)N[C@@H](CO)C(=O)N[C@@H](CCCNC(=N)N)C(=O)N1CCC[C@H]1C(=O)N[C@H](C(=O)N[C@@H](CSCCOC(=O)c1ccc(C(C)(C)C)cc1)C(=O)N[C@@H](CCCCN)C(=O)N[C@H](C(=O)O)[C@@H](C)O)[C@@H](C)O (H-VDCFLSRPTC(CH2CH2OBz(4-tBu))KT-OH) | inactive |
| CCCC(=O)OCCSC[C@H](NC(=O)[C@@H](NC(=O)[C@@H]1CCCN1C(=O)[C@H](CCCNC(=N)N)NC(=O)[C@H](CO)NC(=O)[C@H](CC(C)C)NC(=O)[C@H](Cc1ccccc1)NC(=O)[C@H](CS)NC(=O)[C@H](CC(=O)O)NC(=O)[C@@H](N)C(C)C)[C@@H](C)O)C(=O)N[C@@H](CCCCN)C(=O)N[C@H](C(=O)O)[C@@H](C)O (H-VDCFLSRPTC(Ethyl(2-butanoyloxy))KT-OH) | 32% |
| CCCCCCCCCC(=O)OCCSC[C@H](NC(=O)[C@H](CC(C)C)NC(=O)[C@H](Cc1ccccc1)NC(=O)[C@H](CS)NC(=O)[C@H](CC(=O)O)NC(=O)[C@@H](N)C(C)C)C(=O)N[C@@H](CCCNC(=N)N)C(=O)N1CCC[C@H]1C(=O)N[C@H](C(=O)N[C@@H](CCC(=O)O)C(=O)N[C@@H](CCCCN)C(=O)N[C@H](C(=O)O)[C@@H](C)O)[C@@H](C)O (H-VDCFLC(Ethyl(2-decanoyloxy))RPTEKT-OH) | inactive |
| CC(C)C[C@H](NC(=O)[C@H](Cc1ccccc1)NC(=O)[C@H](CS)NC(=O)[C@H](CC(=O)O)NC(=O)[C@@H](N)CSCCOC(=O)c1ccc(C(C)(C)C)cc1)C(=O)N[C@@H](CO)C(=O)N[C@@H](CCCNC(=N)N)C(=O)N1CCC[C@H]1C(=O)N[C@H](C(=O)N[C@@H](CCC(=O)O)C(=O)N[C@@H](CCCCN)C(=O)N[C@H](C(=O)O)[C@@H](C)O)[C@@H](C)O (H-C(CH2CH2OBz(4-tBu))DCFLSRPTEKT-OH) | inactive |
| CCCCCCCCCC(=O)OCCSC[C@H](NC(=O)[C@H](CCCCN)NC(=O)[C@H](CCC(=O)O)NC(=O)[C@@H](NC(=O)[C@@H]1CCCN1C(=O)[C@H](CCCNC(=N)N)NC(=O)[C@H](CO)NC(=O)[C@H](CC(C)C)NC(=O)[C@H](Cc1ccccc1)NC(=O)[C@H](CS)NC(=O)[C@H](CC(=O)O)NC(=O)[C@@H](N)C(C)C)[C@@H](C)O)C(=O)O (H-VDCFLSRPTEKC(Ethyl(2-decanoyloxy))-OH) | inactive |
| CCCCCCCCCCCCCCCCCC(=O)OCCSC[C@H](NC(=O)[C@H](CS)NC(=O)[C@H](CC(=O)O)NC(=O)[C@@H](N)C(C)C)C(=O)N[C@@H](CC(C)C)C(=O)N[C@@H](CO)C(=O)N[C@@H](CCCNC(=N)N)C(=O)N1CCC[C@H]1C(=O)N[C@H](C(=O)N[C@@H](CCC(=O)O)C(=O)N[C@@H](CCCCN)C(=O)N[C@H](C(=O)O)[C@@H](C)O)[C@@H](C)O (H-VDCC(Ethyl(2-stearoyloxy))LSRPTEKT-OH) | inactive |
| CCCC(=O)OCCSC[C@H](NC(=O)[C@H](CS)NC(=O)[C@H](CC(=O)O)NC(=O)[C@@H](N)C(C)C)C(=O)N[C@@H](CC(C)C)C(=O)N[C@@H](CO)C(=O)N[C@@H](CCCNC(=N)N)C(=O)N1CCC[C@H]1C(=O)N[C@H](C(=O)N[C@@H](CCC(=O)O)C(=O)N[C@@H](CCCCN)C(=O)N[C@H](C(=O)O)[C@@H](C)O)[C@@H](C)O (H-VDCC(Ethyl(2-butanoyloxy))LSRPTEKT-OH) | inactive |
| CCCCCCCCCCCCCCCCCC(=O)OCCSC[C@H](N)C(=O)N[C@@H](CC(=O)O)C(=O)N[C@@H](CS)C(=O)N[C@@H](Cc1ccccc1)C(=O)N[C@@H](CC(C)C)C(=O)N[C@@H](CO)C(=O)N[C@@H](CCCNC(=N)N)C(=O)N1CCC[C@H]1C(=O)N[C@H](C(=O)N[C@@H](CCC(=O)O)C(=O)N[C@@H](CCCCN)C(=O)N[C@H](C(=O)O)[C@@H](C)O)[C@@H](C)O (H-C(Ethyl(2-stearoyloxy))DCFLSRPTEKT-OH) | inactive |
